# Shown are actives, neighbours in structure and some others; about 2.1% of the full set was active somewhere.
# APJ agonist: agonists of human APJ apelin receptor; P35414; CHO-K1 APJ PathHunter beta-arrestin, luminescence; 0% DMSO wells, 100% apelin; activation, % at 20 µM; 0.11% of 330,000 active;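 active = activation more than six SD over the plate average, tested at 20 µM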;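 also: 0% = DMSO alone and 100% = apelin-13 at 10 nM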
#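 Test system – PathHunter CHO-K1 APJ (AGTRL-1) beta-arrestin reporter cells · Input – 1000 cells/well · Compound – single test compound dose, 20 µM final, 1% DMSO · Times – compound stimulation 90 min at 25 °C, detection 60 min · Technique – beta-gal luminescence · Read-out basis – APJ–arrestin association signal · Control set – negative DMSO alone, positive Apelin-13 at 10 nM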
# APJ antagonist: APJ receptor antagonism | P35414 | CHO-K1 APJ beta-arrestin complementation, luminescence | inhibition, % at 20 µM | 0.32% of 330,000 active | AID 2521;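 active = inhibition above about 40% at 20 µM, limit read from the data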;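 also: cells challenged with 10 nM apelin-13 agonist together with compound; plate controls were apelin-13 plus DMSO wells for no effect and DMSO wells lacking apelin-13 for full effect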
# CCR6 antag: antagonists of human CCR6 receptor | P51684 | 0.49% of 340,000 active | inhibition, % at 20 µM | AID 493098 | CHO-K1 CCR6 PathHunter beta-arrestin, luminescence, CCL20-stimulated;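 active = compounds whose inhibition of the agonist-driven luminescence signal at 20 µM reaches about 50%, limit read from the data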;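 also: cells stimulated with CCL20 at 14 nM final; plate controls were DMSO with CCL20 for no effect and DMSO without agonist for full effect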
# HTR2A ag: mouse HTR2A agonism via beta-arrestin recruitment | CHO-K1 mHTR2A beta-arrestin complementation, luminescence; percent of 30 µM serotonin response | activation, % at 7.6 µM | 0.66% of 360,000 active | AID 624169;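 active = activation above a run cutoff, the mean activation of all tested compounds plus 3 SD, cut at about 14% in these data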;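 also: 0% = plate median of compound wells and 100% = 30 µM serotonin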
# EBI2 antag: blocks human EBI2 receptor beta-arrestin signaling; EBI2 beta-arrestin recruitment, luminescence, 7a,25-OHC stimulated; inhibition, % at 5 µM; 0.81% of 360,000 active; AID 651636; in the data active = inhibition above about 38%;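 also: enzyme fragment complementation signal reports receptor beta-arrestin coupling in cells; 0% = agonist plus DMSO wells and 100% = wells without agonist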
# CXCR6 block: blocks human CXCR6 beta-arrestin recruitment. CHO-K1 PathHunter CXCR6 beta-arrestin, luminescence. inhibition, % at 20 µM. 0.36% of 360,000 active; in the data active = inhibition above about 34%, passing the limit was not always enough;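 also: antagonist mode with CXCL16 agonist at 10 nM final; 0% = 10 nM CXCL16 with DMSO and 100% = unstimulated wells without agonist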
# Target sequence (O00574 whole entry, looked up): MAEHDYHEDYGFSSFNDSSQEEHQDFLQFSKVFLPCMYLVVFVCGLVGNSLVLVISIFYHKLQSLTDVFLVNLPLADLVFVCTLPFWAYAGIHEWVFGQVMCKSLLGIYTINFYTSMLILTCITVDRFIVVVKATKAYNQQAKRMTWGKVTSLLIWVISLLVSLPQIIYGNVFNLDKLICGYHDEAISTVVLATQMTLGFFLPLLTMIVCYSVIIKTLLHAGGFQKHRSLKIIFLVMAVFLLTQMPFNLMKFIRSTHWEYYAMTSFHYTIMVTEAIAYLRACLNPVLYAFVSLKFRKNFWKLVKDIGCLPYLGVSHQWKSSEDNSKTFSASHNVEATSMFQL
# Starred values were filed as active, the others as inactive; . = no result given.
SMILES,APJ agonist,APJ antagonist,CCR6 antag,HTR2A ag,EBI2 antag,CXCR6 block
Cc1ccc(Nc2c(-c3ccccn3)nc3cc(C)ccn23)cc1,-4,39,57*,-16,7,40*
COc1ccc(/C=N\NC(=O)c2ccc(F)cc2)cc1COc1cc(F)ccc1[N+](=O)[O-],14,2,0,-4,7,-5
CCc1n[nH]c(=S)n1/N=C/c1cc(OC)cc([N+](=O)[O-])c1O,-6,42*,62*,-5,-3,40
C/C=C/C1=CC(=O)C[C@H](c2ccc(Cl)cc2)C1,-4,-1,14,-1,-2,2
CCS(=O)CC(=O)Nc1c(-c2ccccc2)oc2ccccc2c1=O (stereo unspecified),-3,-4,5,3,-1,7
COc1ccccc1NS(=O)(=O)c1cc(C(=O)NCc2ccco2)ccc1C,-5,-4,14,0,2,4
c1ccc(C2=NN(c3ccccc3)CC2)cc1,-5,5,14,1,-3,-6
COc1ccccc1C(=O)NNC1=C(C(=O)C(F)(F)F)CCC1,-3,19,59*,-4,9,44*
CCN(CC(=O)Nc1ccc(OC(F)F)cc1)C1CCCCC1,-5,2,0,-3,4,8
O=C(CSc1c(Cl)cccc1Cl)N1CCC(c2nc3ccccc3s2)CC1,1,-22,-5,0,3,-16
CCO[C@@H]1OC(C(=O)N2CCN(Cc3ccccc3)CC2)=C[C@H](c2ccc(Br)cc2)[C@H]1CCCO,-7,7,58*,-14,37,48*
CCN(CC)c1ccc(C(=C2C=CC(=[N+](CC)CC)C=C2)c2ccc(N(CC)CC)cc2)cc1,.,.,114*,12,20,108*
C=C1C(=O)C=C2CN(C(=O)c3ccccc3)[C@@](Cc3ccc(F)cc3)(C(=O)OC)[C@@H]12,-10,37,100*,-4,76*,88*
Cc1ccccc1N(CC(=O)NCCSc1ccccn1)S(=O)(=O)c1ccccc1,0,4,-1,-1,8,-3
O=C(c1[nH]c(C(F)(F)F)nc1-c1ccccc1)N1CCN(c2ncc(C(F)(F)F)cc2Cl)CC1,.,.,.,11,-4,4
CC1=CC(C)(C)Nc2ccc(OC(=O)c3ccco3)cc21,-8,30,52*,1,2,26
COc1cccc(/C=N/Nc2nc(Nc3ccc([N+](=O)[O-])cc3)nc(N3CCCC3)n2)c1O,0,-9,69*,-10,13,45*
CCC(C)c1ccc(O)c(NC(=O)c2cccnc2)c1 (stereo unspecified),-7,-9,2,-2,-1,-4
O=C1C=CC(=O)N1c1ccc(O)cc1,-5,-3,81*,2,8,14
O=C1c2ccccc2-c2nnc(-c3ccc(F)cc3)cc21,-7,7,45,-3,48*,20
C1CCC(CNc2c3c(nc4nnnn24)CCCC3)CC1,-1,4,-1,2,-9,-7
Cc1cccc2c(C(=O)N3CCCCC3)cc(-c3ccccc3)nc12,-6,0,8,-4,20,1
Cc1ccc(-c2nc3ncccc3o2)cc1NC(=O)c1cccs1,-1,-1,-4,-5,2,1
Cc1cc(C)cc(NC(=O)CSc2nc3nc(C)cc(C)n3n2)c1,-1,14,5,-10,7,5
O=C(O)c1cc(O)c2c(c1)[C@@H]([C@H]1c3cc(C(=O)O)cc(O)c3C(=O)c3c(O[C@@H]4O[C@H](CO)[C@@H](O)[C@H](O)[C@H]4O)cccc31)c1cccc(OC3O[C@H](CO)[C@@H](O)[C@H](O)[C@H]3O)c1C2=O (stereo partly specified),4,22,79*,-2,-15,-10
SMILES,APJ agonist,APJ antagonist,CCR6 antag,HTR2A ag,EBI2 antag,CXCR6 block
CC(=NNc1nc2ccccc2s1)c1ncccn1,.,.,40,-5,57*,54*
N#C/C(=C(/O)c1ccc([N+](=O)[O-])o1)c1nc2ccccc2[nH]1,2,-2,40,0,-6,28
CCONC(=O)Nc1ccccc1,0,-13,1,0,-1,2
N#Cc1c2n(c(=S)n(-c3ccccc3[N+](=O)[O-])c1=O)CCCCC2,0,-6,5,-5,-2,1
CCOc1cc(/C=C2\CN(C)C/C(=C\c3ccc(O)c(OCC)c3)C2=O)ccc1O,-8,27,57*,-9,22,34
O=[N+]([O-])c1ccc(N/N=C/c2ccc[nH]2)cc1,.,.,55*,7,5,10
CCNC(=S)Nc1ccc(OCC)cc1,-2,9,-2,0,-9,-8

# Source: PubChem BioAssay
